Values after ≈ are worked out from the molar mass of the structure shown. Bridge positions count the residues as written; N and C are the ends. Square brackets hold non-standard residues; d marks the D form. Peptide text beside a SMILES is read from it. * marks the point of attachment. X1 = CC[C@H](C)CCCCC(=O)*; Dab = NCC[C@H](N)C(=O)O
How the values were obtained:
[1] = tested on: Escherichia coli; assay: Antibacterial activity against Escherichia coli ATCC 25922 after 18 hrs in presence of NH4Cl by broth dilution method; assay type: functional; conditions: ATCC 25922, 18 h
[2] = tested on: Escherichia coli; assay: Antibacterial activity against Escherichia coli ATCC 25922 after 18 hrs in presence of KCl by broth dilution method; assay type: functional; conditions: ATCC 25922, 18 h
[3] = tested on: Escherichia coli; assay: Antibacterial activity against Escherichia coli ATCC 25922 after 18 hrs in presence of 25% human heat-inactivated serum by broth dilution method; assay type: functional; conditions: ATCC 25922, 18 h
[4] = tested on: Staphylococcus epidermidis; assay: Bactericidal activity against Staphylococcus epidermidis ATCC 12228; assay type: functional; conditions: read-out: MBC99.9
Outline: (§1)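 Wells from the 24 h, 37 °C MHB microdilution plates (bacteria at a final (0.5−1) × 10^5 CFU/mL; peptide diluted in 0.2% BSA) were plated on agar and incubated overnight. MBC is the lowest concentration killing >99.9% of cells. Each test was reproduced at least 3 times.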

[5] = Antibacterial activity against Salmonella pullorum ATCC 7913 after 24 hrs; assay type: functional, Salmonella enterica subsp. enterica serovar Pullorum; conditions: Salmonella enterica, ATCC 7913, 24 h
Outline: (§2)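 Broth microdilution. Mid-log bacteria in MHB at a final (0.5−1) × 10^5 CFU/mL were mixed with equal volumes of peptide serially diluted in 0.2% BSA. Plates were incubated 24 h at 37 °C and read at A492. MIC is the lowest concentration inhibiting 95% of growth. Each test was repeated at least 3 times.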

[6] = tested on: Escherichia coli; assay: Antibacterial activity against Escherichia coli 1005 after 24 hrs; assay type: functional; conditions: Escherichia coli, 1005, 24 h; outline: as §2
[7] = tested on: Staphylococcus aureus; assay: Bactericidal activity against Staphylococcus aureus ATCC 29213; assay type: functional; conditions: read-out: MBC99.9; outline: as §1
[8] = tested on: Escherichia coli; assay: Antibacterial activity against Escherichia coli ATCC 25922 after 18 hrs in presence of NaCl by broth dilution method; assay type: functional; conditions: ATCC 25922, 18 h
[9] = tested on: Escherichia coli; assay: Antibacterial activity against Escherichia coli ATCC 25922 after 18 hrs in presence of 12.5% human heat-inactivated serum by broth dilution method; assay type: functional; conditions: ATCC 25922, 18 h
[10] = tested on: Salmonella typhimurium; assay: Bactericidal activity against Salmonella typhimurium ATCC 14028; assay type: functional, Salmonella enterica subsp. enterica serovar Typhimurium; conditions: Salmonella enterica, read-out: MBC99.9; outline: as §1
[11] = tested on: Staphylococcus aureus; assay: Bactericidal activity against Staphylococcus aureus ATCC 25923; assay type: functional; conditions: read-out: MBC99.9; outline: as §1
[12] = tested on: Escherichia coli; assay: Antibacterial activity against Escherichia coli ATCC 25922 after 18 hrs in presence of CaCl2 by broth dilution method; assay type: functional; conditions: ATCC 25922, 18 h
[13] = tested on: Escherichia coli; assay: Antibacterial activity against Escherichia coli ATCC 25922 after 18 hrs in presence of 50% human heat-inactivated serum by broth dilution method; assay type: functional; conditions: ATCC 25922, 18 h
[14] = tested on: Escherichia coli; assay: Antibacterial activity against Escherichia coli ATCC 25922 after 18 hrs in presence of MgCl2 by broth dilution method; assay type: functional; conditions: ATCC 25922, 18 h
[15] = tested on: Escherichia coli; assay: Antibacterial activity against Escherichia coli ATCC 25922 after 24 hrs; assay type: functional; conditions: ATCC 25922, 24 h; outline: as §2
[16] = tested on: Salmonella typhimurium; assay: Antibacterial activity against Salmonella typhimurium ATCC 14028 after 24 hrs; assay type: functional, Salmonella enterica subsp. enterica serovar Typhimurium; conditions: Salmonella enterica, ATCC 14028, 24 h; outline: as §2
[17] = tested on: Staphylococcus aureus; assay: Antibacterial activity against methicillin-resistant Staphylococcus aureus ATCC 4330 after 24 hrs; assay type: functional; conditions: ATCC 4330, 24 h
Outline: (§3)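 Modified NCCLS broth microdilution. Mid-log bacteria at (0.5−1) × 10^5 CFU/mL in MHB were mixed 1:1 with peptide serially diluted in 0.2% BSA and incubated 24 h at 37 °C. Absorbance was read at 492 nm; MIC is the lowest concentration inhibiting 95% of growth. At least 3 repeats.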

[18] = Bactericidal activity against Salmonella pullorum ATCC 7913; assay type: functional, Salmonella enterica subsp. enterica serovar Pullorum; conditions: Salmonella enterica, read-out: MBC99.9; outline: as §1
[19] = tested on: Staphylococcus aureus; assay: Antibacterial activity against Staphylococcus aureus ATCC 25923 after 24 hrs; assay type: functional; conditions: ATCC 25923, 24 h; outline: as §3
[20] = tested on: Staphylococcus epidermidis; assay: Antibacterial activity against Staphylococcus epidermidis ATCC 12228 after 24 hrs; assay type: functional; conditions: ATCC 12228, 24 h; outline: as §2
[21] = tested on: Escherichia coli; assay: Antibacterial activity against Escherichia coli ATCC 25922 after 18 hrs in presence of ZnCl2 by broth dilution method; assay type: functional; conditions: ATCC 25922, 18 h
[22] = tested on: Staphylococcus aureus; assay: Antibacterial activity against Staphylococcus aureus ATCC 29213 after 24 hrs; assay type: functional; conditions: ATCC 29213, 24 h; outline: as §3
[23] = tested on: Escherichia coli; assay: Antibacterial activity against Escherichia coli ATCC 25922 after 18 hrs in presence of FeCl3 by broth dilution method; assay type: functional; conditions: ATCC 25922, 18 h
[24] = tested on: Staphylococcus aureus; assay: Bactericidal activity against methicillin-resistant Staphylococcus aureus ATCC 4330; assay type: functional; conditions: read-out: MBC99.9
Outline: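 Bacteria at (0.5−1) × 10^5 CFU/mL in MHB were exposed to serially diluted peptide (0.2% BSA) for 24 h at 37 °C, then 50 μL aliquots were plated on agar overnight. MBC is the lowest concentration killing >99.9% of cells. At least 3 repeats.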

[25] = tested on: Escherichia coli; assay: Bactericidal activity against Escherichia coli 1005; assay type: functional; conditions: read-out: MBC99.9; outline: as §1
[26] = tested on: Escherichia coli; assay: Bactericidal activity against Escherichia coli ATCC 25922; assay type: functional; conditions: read-out: MBC99.9; outline: as §1

In the case of `CC[C@H](C)CCCCC(=O)N[C@@H](CCN)C(=O)N[C@H](C(=O)N[C@@H](CCN)C(=O)N[C@H]1CCNC(=O)[C@H]([C@@H](C)O)NC(=O)[C@H](CCN)NC(=O)[C@H](CCN)NC(=O)[C@H](CC(C)C)NC(=O)[C@@H](Cc2ccccc2)NC(=O)[C@H](CCN)NC1=O)[C@@H](C)O` (X1-[Dab]T[Dab][Dab][Dab][dF]L[Dab][Dab]T; lactam 4-C), the MIC [1] is reported as 2 µM, the MIC [2] is reported as 2 µM and the MIC [3] is reported as 2 µM. For the same molecule, the MBC [4] was 32 µM (≈ 38.5 µg/mL), the MIC95 [5] was 1 µM (≈ 1.2 µg/mL) and the MIC95 [6] was 1 µM (≈ 1.2 µg/mL). For the same molecule, the MBC [7] was 64 µM (≈ 77 µg/mL), the MIC [8] was 8 µM and the MIC [9] was 2 µM. The MBC [10] was 2 µM (≈ 2.41 µg/mL), the MBC [11] was 64 µM (≈ 77 µg/mL) and the MIC [12] was 2 µM. The MIC [13] was 4 µM, the MIC [14] was 4 µM and the MIC95 [15] was 2 µM (≈ 2.41 µg/mL). It also gave an MIC95 [16] of 2 µM (≈ 2.41 µg/mL), an MIC95 [17] of 64 µM (≈ 77 µg/mL) and an MBC [18] of 2 µM (≈ 2.41 µg/mL). It also gave an MIC95 [19] of 32 µM (≈ 38.5 µg/mL), an MIC95 [20] of 32 µM (≈ 38.5 µg/mL) and an MIC [21] of 2 µM. For the same molecule, the MIC95 [22] was 64 µM (≈ 77 µg/mL), the MIC [23] was 2 µM and the MBC [24] was 64 µM (≈ 77 µg/mL). The MBC [25] was 2 µM (≈ 2.41 µg/mL) and the MBC [26] was 4 µM (≈ 4.81 µg/mL).

Source: ChEMBL document CHEMBL4177755, “Combating Drug-Resistant Fungi with Novel Imperfectly Amphipathic Palindromic Peptides” (J Med Chem, 2018)
